Shown are actives, neighbours in structure and some others; about 2% of the full set was active somewhere.
PglD DTNB – blocks C. jejuni PglD acetyltransferase activity; purified PglD enzyme, DTNB colorimetric CoA detection; inhibition, % at 12.5 µM; actives 0.098% (n = 360,000); AID 602405; in the data active means inhibition above about 16%, passing the limit was not always enough
RAD54 branch – inhibitors of human RAD54 branch migration; RAD54 Holliday junction branch migration, FAM/BHQ fluorescence; inhibition, % at 10.4 µM; actives 0.14% (n = 360,000); AID 602329;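 active means mean normalized replicate activity at least 40 and at least half of replicates scoring 40 or more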;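 further: 0% = median of neutral control wells and 100% = median of positive control wells; inhibitors cause a drop in the FAM fluorescence signal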
rRNA inh HTS – inhibits bacterial ribosomal RNA function over humanized ribosomes | E. coli WT GFP vs humanized-ribosome RFP mutants, fluorescence, 24 h; stronger effect = lower value; DMSO median 0, no signal -100 | actives 1.6% (n = 350,000) | GFP signal change (wild-type ribosome), % (no concentration beside the values) | AID 720706;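 active means significant combined selectivity score with lowered wild-type GFP, culture density cut under 30%, mutant RFP and density less affected; inactive means any of these conditions unmet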
E-sel inducer – E-selectin induction on HUVECs. P16581. HUVEC E-selectin immunofluorescence imaging; normalized: neutral wells 0, TNF-alpha wells 100. activation, % at 7.58 µM. actives 0.37% (n = 260,000). AID 686992;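 active means mean E-selectin-positive cell signal at least 10% of the positive control, reached in at least 60% of replicates, without over 20% cell loss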
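Test system: HUVEC; input: 3,000 HUVEC/well; measured by: immunofluorescence imaging; read-out: % PE-positive cells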
XiGFP reactiv – activators of X-chromosome reactivation in mouse fibroblasts; XiGFP mouse fibroblasts, % GFP-positive cells imaging, 3 d; cells co-treated with 5-aza-dC sensitizer; scaled so ellipticine positive control = 100%; activation, % at 7.58 µM; actives 0.055% (n = 360,000); AID 743238;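 active means mean normalized replicate activation at least 10% and every replicate at or above 10%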;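 further: 0% = median of on-plate neutral control wells and 100% = ellipticine 6 µM median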
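Material: XiGFP fibroblasts, SV40-immortalized; Buffer or medium: DMEM containing 5-aza-dC; Compound dosing: single point; Times: 3 days compound exposure.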
RAD52 anneal inh – inhibitors of human RAD52 DNA annealing. inhibition, % at 18.7 µM. actives 0.46% (n = 360,000). AID 651710. recombinant RAD52 DNA annealing, FRET fluorescence. P43351;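 active means every replicate showing at least 50% inhibition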
Target sequence (P43351 whole entry, looked up): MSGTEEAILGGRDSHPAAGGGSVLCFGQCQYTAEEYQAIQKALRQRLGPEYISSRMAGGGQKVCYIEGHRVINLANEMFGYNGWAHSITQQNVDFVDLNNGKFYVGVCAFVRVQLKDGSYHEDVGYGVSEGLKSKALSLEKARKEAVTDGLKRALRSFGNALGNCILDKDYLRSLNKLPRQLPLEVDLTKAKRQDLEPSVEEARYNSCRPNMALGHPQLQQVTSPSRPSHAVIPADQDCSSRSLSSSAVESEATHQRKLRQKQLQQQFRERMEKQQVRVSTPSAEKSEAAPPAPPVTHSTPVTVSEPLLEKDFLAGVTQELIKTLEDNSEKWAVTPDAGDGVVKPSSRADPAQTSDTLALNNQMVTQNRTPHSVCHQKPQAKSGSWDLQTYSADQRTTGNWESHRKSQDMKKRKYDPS
The depositor's hits bear a star; i = inactive; . = no result given; ! = not active in a repeat.

SMILES | PglD DTNB | RAD54 branch | rRNA inh HTS | E-sel inducer | XiGFP reactiv | RAD52 anneal inh
CCN1/C(=C/c2ccc3cc(C)ccc3[n+]2CC)Sc2ccccc21 | . | . | 88.0 | . | 448.2* | i
CCSc1ccc(-c2cc(NC=O)c3ncc(-c4cccc(C(=O)N(C)C)c4)n3c2)cc1 | -2.0 | -8.0 | 0.8 | -2.2 | -0.1 | -16.0
COCCCN(C(=S)Nc1cc(Cl)cc(Cl)c1)C(C)c1ccccn1 (stereo unspecified) | 5.6 | -1.4 | -39.3* | . | -0.1 | -15.7
NS(=O)(=O)c1ccc(CCNC(=O)/C=C/c2ccc([N+](=O)[O-])cc2)cc1 | . | . | -17.9* | . | 0.1 | -15.9
C[C@H]1CN([C@@H](C)CO)C(=O)Cc2cc(NC(=O)CCCCCC(=O)Nc3ccccc3N)ccc2O[C@H]1CN(C)Cc1ccc(Cl)c(Cl)c1 | 0.1 | -6.9 | -6.9 | 75.3* | 0.3 | -6.9
C[C@H]1CN([C@@H](C)CO)C(=O)c2cc(NC(=O)NC3CCCCC3)ccc2O[C@@H]1CN(C)C(=O)Nc1ccccc1 | 6.1 | 4.2 | 5.8 | -0.2 | -1.0 | 23.3
O=C(C[C@@H]1CC[C@H]2[C@@H](COC[C@H](O)CN2CC2CC2)O1)NCC1CC1 | 4.3 | -1.9 | 2.2 | 0.0 | -0.1 | -3.9
CCOC(=O)c1c(CN(C)C)n(-c2ccccc2)c2cc(Br)c(OC)cc12 | 9.9 | 28.4 | -54.5 | 0.3 | -0.2 | 14.9
CCOC(=O)c1c(N)sc2c(OCC)c(Br)ccc12 | 0.4 | 4.4 | -54.8 | . | . | -5.7
OC1CCN(C(=S)NCCc2ccccc2)CC1 | -3.6 | -3.8 | . | . | . | .
CCC(=O)N(C)C[C@H]1Oc2ncc(Br)cc2C(=O)N([C@@H](C)CO)C[C@H]1C | -0.8 | 1.7 | 6.5 | 89.6* | -0.4 | 4.1
COc1ccccc1-c1nnc(C2CCN(S(=O)(=O)c3ccccc3[N+](=O)[O-])CC2)o1 | -1.2 | 2.6 | -18.1* | . | 0.0 | -6.7
CC1CCN(c2nc(-c3cccnc3)nc3scc(-c4ccccc4)c23)CC1 | . | . | 8.2 | . | -0.1 | -20.2
O=C(C/C=N\OCc1ccc([N+](=O)[O-])cc1)Nc1ccc(Cl)cc1 | . | . | -40.5* | . | 0.0 | -5.3
COc1ccc(N2CCN(C(=O)c3oc4ccccc4c3C)CC2)cc1 | . | . | -38.3* | . | -0.1 | -8.0
CCCC(=O)Nc1ccc2c(c1)C(=O)N(C)[C@@H]1CC[C@@H](CC(=O)O)O[C@@H]1CO2 | -3.3 | -5.9 | 2.3 | 0.1 | 0.0 | 10.1
Cc1cc(OCC(=O)O)c2cccc(C)c2n1 | -0.1 | -19.7 | . | . | . | .
Cn1c(=O)c2c(nc(N3CCc4ccccc4C3)n2C)n(C)c1=O | 5.3 | -2.2 | -22.0* | 0.1 | 0.0 | -8.2
NC(=S)NN=C1CCC(C2CCCCC2)CC1 (stereo unspecified) | -0.6 | 0.4 | -45.2* | -0.4 | 0.0 | 3.6
COc1cccc(CNC(=O)CCC2CCCN(C(=O)c3ccoc3)C2)c1 (stereo unspecified) | -0.5 | -1.0 | 7.3 | -0.9 | 0.1 | -7.5
CC(C)CC#Cc1cnc2c(c1)C(=O)N([C@H](C)CO)C[C@@H](C)[C@H](CN(C)C(=O)c1ccc3c(c1)OCO3)O2 | 0.6 | 9.2 | -2.3 | 74.5* | -0.6 | -3.4
COc1ccc(C(=O)Nc2ccc(S(=O)(=O)N3CCCC3)cc2)cc1 | . | . | -32.4* | . | 0.0 | -12.3
C/C(=N/NC(=O)c1ccc(Cl)s1)c1ccc(NC(=O)COc2ccc(Cl)cc2)cc1 | 3.9 | -12.9 | . | . | . | .
COCCNC(=S)N1CCC(c2nc(-c3ccc(N(C)C)cc3)no2)CC1 | . | . | . | . | 0.0 | .
O=C(CCc1ccc(O)c(O)c1)NNC(=S)Nc1ccc(Br)cc1Cl | 2.1 | -3.8 | -23.9* | . | 0.0 | -7.5
SMILES | PglD DTNB | RAD54 branch | rRNA inh HTS | E-sel inducer | XiGFP reactiv | RAD52 anneal inh
COCC#Cc1cnc2c(c1)C(=O)N([C@H](C)CO)C[C@H](C)[C@H](CN(C)C(=O)C1CCC1)O2 | 2.7 | -19.1 | 4.7 | 1.0 | 0.2 | 11.0
CCCNC(=O)N(C)C[C@H]1Oc2ncc(C3=CCCC3)cc2C(=O)N([C@H](C)CO)C[C@@H]1C | -0.3 | 1.0 | 1.3 | 133.9* | -0.8 | 4.1
Cc1nn(-c2ccccc2)c(Cl)c1CN(C(=O)CCl)c1ccc(Cl)cc1 | -3.5 | 13.3 | -32.2* | 0.0 | 1.9 | -12.5
O=C(NCc1nc(-c2ccc(C(F)(F)F)cc2)no1)Nc1ccc(F)cc1F | -0.8 | -1.5 | 15.0 | . | 0.0 | -8.2
Cc1ccc(S(=O)(=O)N(C)C[C@@H]2Oc3c(cccc3N(C)C)C(=O)N([C@H](C)CO)C[C@H]2C)cc1 | 3.6 | -11.0 | -8.4 | -14.3 | -0.1 | 1.0
CC(C)CC#Cc1ccc([C@@H]2[C@@H](CO)N3C(=O)CN(S(=O)(=O)c4ccccc4)C[C@@H]23)cc1 | . | . | 0.9 | 2.2 | 0.0 | 9.2
CCC(C)n1c(=S)[nH]c2c(sc3ccc([N+](=O)[O-])cc32)c1=O (stereo unspecified) | 1.4 | -1.5 | -32.5* | 0.6 | -0.1 | 4.1
C(=N\Nc1nc2ccccc2s1)/c1ccccn1 | . | . | -29.5* | 1.7 | 0.7 | -15.7
CO[C@@H]1CN(C)C(=O)c2cc(NS(=O)(=O)c3ccccc3C)ccc2OC[C@@H](C)NC[C@H]1C | -8.5 | 8.6 | 2.2 | 0.1 | 0.2 | 2.6
CNc1nc(Oc2ccc3sc(C)nc3c2)c2sccc2n1 | -0.7 | 2.5 | -59.4 | 0.7 | -0.1 | -2.3
O=C(NCCc1cccs1)c1ccc(CS(=O)Cc2ccc(Cl)cc2)o1 (stereo unspecified) | 0.8 | -1.0 | -24.2* | 10.6 | -0.1 | -3.2
N#C[C@@H]1[C@@H](c2ccccc2-c2ccc(F)cc2)[C@H](CO)N1c1ncc(-c2ccccc2)s1 | . | . | -4.7 | 0.0 | 0.0 | 5.5
Cc1ccc(OCC(=O)NNC(=O)C2CCN(c3ncnc4sc(C)c(C)c34)CC2)cc1 | . | . | -16.6 | 2.0 | 0.1 | -13.2
Fc1ccc(-c2ccc(C3[C@@H]4CN(Cc5cccc(F)c5)C[C@H]3N4)cc2)cc1 (stereo partly specified) | . | . | -57.0 | -0.2 | 0.2 | 93.8*!
O=C(CCN1CCOCC1)Nc1ccc(F)cc1 | 1.3 | 9.2 | 5.0 | 0.0 | 0.0 | -2.3
